Measurements from different studies.
PI4KA: Phosphatidylinositol 4-kinase alpha (PI4KA, Homo sapiens, UniProt P42356)
Oprm1: Mu-type opioid receptor (Oprm1, Rattus norvegicus, UniProt P33535)

COc1ncccc1-c1cnn2ccc(N3CCN(C(=O)OC(C)C)CC3)nc12  remaining binding (Mitogen-activated protein kinase kinase kinase 19 (MAP3K19, Homo sapiens, UniProt Q56UN5); binding, competition with immobilised ligand; 1 µM): 100%
Cn1cc(-c2cccc(N3CCc4c(sc5c4CC(C)(C)C5)C3=O)c2CO)cc(Nc2ccncn2)c1=O  inhibition (PI4KA; enzyme activity, inhibitor; 1 µM): -5%
OC[C@H]1CNCCN1C[C@@H]1CCCN1C[C@H](CC1CCCCC1)N1CCN(CCC23CC4CC(CC(C4)C2)C3)[C@H](Cc2ccc(O)cc2)C1  remaining binding (Oprm1; ligand displacement, radioligand; 0.5 µM, 1 h, pH 7.5, cell membranes): 108%
Cc1nn(C)cc1-c1nc2c(N3CCN(Cc4ccc(Cl)cc4)CC3)c(Cl)cnc2[nH]1  remaining binding (Atypical kinase COQ8A, mitochondrial (COQ8A, Homo sapiens, UniProt Q8NI60); binding, competition with immobilised ligand; 1 µM): 80%
C#Cc1n[nH]c2c(-c3cn(C(C)c4ccccn4)c(=O)[nH]c3=O)cc(F)cc12 (stereo not shown)  inhibition (Vascular endothelial growth factor receptor 1 (FLT1, Homo sapiens, UniProt P17948); enzyme activity, inhibitor; 1 µM): -3.1%
CC(C)(C)c1nc(-c2cccc(NS(=O)(=O)c3c(F)cccc3F)c2F)c(-c2ccnc(N)n2)s1  remaining activity (Tau-tubulin kinase 1 (TTBK1, Homo sapiens, UniProt Q5TCY1); enzyme activity, inhibitor, radiometric; 1 µM): 89%
C[C@@H](O)[C@@H]1CN([C@H](Cc2ccc3ccccc3c2)CN2CCC[C@H]2CN2CCNC[C@@H]2Cc2ccc3ccccc3c2)CCN1CCc1ccc(Cl)c(Cl)c1  remaining binding (Oprm1; ligand displacement, radioligand; 0.5 µM, 1 h, pH 7.5, cell membranes): 109%
Nc1ncc(-c2nc(N3CCOCC3)nc(N3CCOCC3)n2)c(C(F)F)n1  remaining binding (Mast/stem cell growth factor receptor Kit (KIT, Homo sapiens, UniProt P10721, V559D); binding, competition with immobilised ligand; 10 µM): 18%
CC[C@@H](C)[C@@H]1CN([C@H](Cc2ccc3ccccc3c2)CN2CCC[C@H]2CN2CCNC[C@@H]2CO)CCN1CCc1ccc(Cl)c(Cl)c1  remaining binding (Oprm1; ligand displacement, radioligand; 0.5 µM, 1 h, pH 7.5, cell membranes): 98.4%
Cn1cc(-c2cc(F)cc(N3CCn4c(cc5c4CCCC5)C3=O)c2CO)cc(Nc2ccc(N3CCN(C4COC4)CC3)cn2)c1=O  inhibition (PI4KA; enzyme activity, inhibitor; 0.1 µM): 6%
